Data published in ChEMBL document CHEMBL1145161, “Inhibitors of Trypanosoma cruzi trypanothione reductase revealed by virtual screening and parallel synthesis” (J Med Chem, 2005).

Tests used:
[1] = target: T1, Trypanothione reductase (Trypanosoma cruzi, UniProt P28593); assay: (§1) Inhibitory constant against recombinant Trypanosoma cruzi trypanothione reductase was determined photometrically at 25 degree C in TR assay buffer (40 mM Hepes, 1 mM EDTA, pH 7.5)
Summary of the method: (§2)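 Spectrophotometric TR assay at 25 °C, 40 mM Hepes, 1 mM EDTA, pH 7.5; 100 μM NADPH, 10–15 mU TR; reaction started with TS2, A340 decrease followed. TS2 varied at several fixed inhibitor concentrations (e.g. 5, 10, 20 μM); Ki from slopes and x-axis intercepts of Lineweaver–Burk plots, Dixon plots also used; data at least in duplicate.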

[2] = target: T2, Glutathione reductase, mitochondrial (Homo sapiens, UniProt P00390); assay: (§3) Inhibitory constant against human glutathione reductase
T2 sequence (P00390 whole entry): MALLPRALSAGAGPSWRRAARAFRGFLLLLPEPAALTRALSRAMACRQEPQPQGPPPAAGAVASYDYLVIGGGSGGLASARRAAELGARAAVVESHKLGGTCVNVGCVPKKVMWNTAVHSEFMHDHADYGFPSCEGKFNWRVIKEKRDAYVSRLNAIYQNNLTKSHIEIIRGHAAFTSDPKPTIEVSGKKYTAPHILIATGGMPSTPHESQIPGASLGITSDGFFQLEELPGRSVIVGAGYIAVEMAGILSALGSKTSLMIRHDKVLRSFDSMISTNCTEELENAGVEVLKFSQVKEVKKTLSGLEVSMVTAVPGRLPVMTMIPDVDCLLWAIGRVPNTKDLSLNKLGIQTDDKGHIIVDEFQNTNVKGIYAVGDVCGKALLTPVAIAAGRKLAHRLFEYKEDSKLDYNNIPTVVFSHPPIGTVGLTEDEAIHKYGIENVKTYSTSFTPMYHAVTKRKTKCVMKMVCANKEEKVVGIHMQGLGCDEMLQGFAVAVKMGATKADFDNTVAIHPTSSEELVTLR
Summary of the method: (§4)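 Human GR kinetics in phosphate/KCl/EDTA buffer pH 6.9 at 25 °C, 100 μM NADPH, 5–10 mU GR; GSSG varied (40–1000 μM) at two fixed inhibitor levels, 120 and 240 μM; DMSO controls.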

[3] = target: Trypanothione reductase (Trypanosoma cruzi) (UniProt P28593); assay: Inhibitory activity (100 uM) against recombinant Trypanosoma cruzi trypanothione reductase was determined in presence of Trypanothione disulfide (40 uM)
Sequence of Trypanothione reductase (Trypanosoma cruzi) (P28593 whole entry, looked up): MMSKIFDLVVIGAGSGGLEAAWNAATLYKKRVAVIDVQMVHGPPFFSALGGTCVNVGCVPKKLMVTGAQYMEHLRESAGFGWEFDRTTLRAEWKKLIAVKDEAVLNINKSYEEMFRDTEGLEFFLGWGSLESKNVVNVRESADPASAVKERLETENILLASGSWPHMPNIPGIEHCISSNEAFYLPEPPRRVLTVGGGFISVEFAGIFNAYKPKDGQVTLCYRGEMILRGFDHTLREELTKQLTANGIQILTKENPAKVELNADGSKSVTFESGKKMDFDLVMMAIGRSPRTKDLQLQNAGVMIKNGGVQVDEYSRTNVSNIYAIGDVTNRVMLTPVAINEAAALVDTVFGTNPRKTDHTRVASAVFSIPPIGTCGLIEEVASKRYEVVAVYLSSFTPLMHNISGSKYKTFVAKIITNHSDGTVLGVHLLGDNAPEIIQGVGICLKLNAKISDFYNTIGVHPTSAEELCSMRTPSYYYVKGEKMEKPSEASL
Summary of the method: (§5)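 Recombinant T. cruzi TR, 10–15 mU, in 40 mM Hepes, 1 mM EDTA, pH 7.5, 25 °C, 100 μM NADPH; activity at fixed TS2 (40 or 110 μM) without and with 100 μM inhibitor; TS2 starts reaction, A340 decrease monitored; DMSO controls where needed. Inhibitor stocks 4 mM in DMSO or water.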

[4] = target: Trypanothione reductase (Trypanosoma cruzi) (UniProt P28593); assay: Inhibitory activity (100 uM) against recombinant Trypanosoma cruzi trypanothione reductase was determined in presence of Trypanothione disulfide (110 uM); summary of the method: as §5
[5] = target: Trypanothione reductase (Trypanosoma cruzi) (UniProt P28593); assay: as §1; summary of the method: as §2
[6] = target: T3, Glutathione reductase, mitochondrial (Homo sapiens) (UniProt P00390); assay: as §3; summary of the method: as §4
T3 sequence (whole entry): T2 sequence (P00390 whole entry)

[7] = target: T3, Glutathione reductase, mitochondrial (Homo sapiens); assay: Inhibitory activity against human Glutathione reductase relative to GSSG (100 uM)
[8] = target: T1, Trypanothione reductase; assay: Competitive inhibitory constant against recombinant Trypanosoma cruzi trypanothione reductase was determined photometrically at 25 degree C in TR assay buffer (40 mM Hepes, 1 mM EDTA, pH 7.5); summary of the method: as §2
[9] = target: T3, Glutathione reductase, mitochondrial (Homo sapiens); assay: Percent inhibition of human glutathione reductase at 100 uM relative to 100 uM GSSG

T1 sequence (P28593 whole entry): as the sequence (P28593 whole entry, looked up) above

inhibition [3]	inhibition [4]	further results	SMILES
–	–	Ki [1]: 2 µM	COc1cc(C(N)=Nc2ccc(Oc3ccc(N=C(N)c4ccc(OCc5ccccc5)c(OC)c4)cc3)cc2)ccc1OCc1ccccc1
–	–	Ki [1]: 5 µM	COc1cc(C(=N)NCCCCCCCCNC(=N)c2ccc(OCc3ccccc3)c(OC)c2)ccc1OCc1ccccc1
–	–	Ki [2]: 192 µM; Ki [1]: 2 µM	[H]/N=C(\N/C(=N/[H])NCCCCCCNC(=N)NC(=N)Nc1ccc(Cl)cc1)Nc1ccc(Cl)cc1 [CHLORHEXIDINE]
92%	85%	Ki' [5]: 47 µM	COc1cc(C(=N)NCCCCCCCCN=C(N)c2ccc(OCc3ccccc3)c(OC)c2)ccc1OCc1ccccc1
14%	< 10%	–	N=C(NCCOCCOCCNC(=N)c1cccs1)c1cccs1
–	–	Ki [1]: 6.2 µM; Ki' [5]: 8.5 µM	O=C(Cc1cccc2ccccc12)NCCNC(=O)C1(NC(=O)C(=O)c2ccc([N+](=O)[O-])cc2)CCNCC1
17%	16%	–	N=C(NC1CCC(CC2CCC(NC(=N)c3cccs3)CC2)CC1)c1cccs1 (stereo not given)
–	–	Ki' [6]: 210 µM	N=C(NCCCCCCNC(=N)NC(=N)Nc1ccc(Cl)cc1)NC(=N)Nc1ccc(Cl)cc1
< 10%	< 10%	–	CN1CCN(CCC/N=C(\N)c2cccs2)CC1
11%	12%	–	N=C(Nc1ccc(Oc2ccc(NC(=N)c3cccs3)cc2)cc1)c1cccs1
< 10%	< 10%	–	N=C(NC1CCC(CC2CCC(NC(=N)c3cnccn3)CC2)CC1)c1cnccn1 (stereo not given)
14%	15%	–	N=C(NCCc1cccnc1)c1sccc1Br
15%	< 10%	–	N=C(NCCCCCCCCNC(=N)c1cccs1)c1cccs1
39%	31%	–	CN1CCN(CC/N=C(\N)c2ccc3[nH]ccc3c2)CC1
< 10%	< 10%	–	CN1CCN(CCC/N=C(\N)c2sccc2Br)CC1
80%	69%	inhibition [7]: 5%; Ki [8]: 6 µM	N=C(CCCCCCCC(=N)NCC#Cc1ccccc1)NCC#Cc1ccccc1
11%	< 10%	–	N=C(NCCOCCOCCNC(=N)c1cnccn1)c1cnccn1
94%	97%	Ki [1]: 2 µM; inhibition [9]: 35%; Ki' [5]: 16 µM	COc1cc(C(=N)NC2CCC(CC3CCC(/N=C(\N)c4ccc(OCc5ccccc5)c(OC)c4)CC3)CC2)ccc1OCc1ccccc1 (stereo not given)
95%	90%	inhibition [7]: 45%; Ki' [5]: 22 µM	COc1cc(C(=N)Nc2ccc(Oc3ccc(NC(=N)c4ccc(OCc5ccccc5)c(OC)c4)cc3)cc2)ccc1OCc1ccccc1
< 10%	< 10%	–	N=C(NCCc1cccnc1)c1cccs1
